According to ChEMBL document CHEMBL1133404, “Synthesis and biological activities of NB-506 analogues modified at the glucose group” (Bioorg Med Chem Lett, 2000):

Experiments:
MKN-45 [1] = assay: Tested for cytotoxic activity against human stomach cancer cells (MKN-45); assay type: functional, cell-based
How it was run: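 The human stomach cancer MKN-45 cell line was used. Cytotoxicity was read out by a colorimetric tetrazolium–formazan assay and by sulforhodamine B dye staining.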

P388 [2] = assay: The compound was tested for the cytotoxic activity against murine leukemia cells (P388); assay type: functional, cell-based; details: Mus musculus
How it was run: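 The murine leukemia P388 cell line was used. Cytotoxicity was read out by a colorimetric tetrazolium–formazan assay.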

P388 [3] = assay: Compound was tested for the effect on the formation of protein-DNA complex in P388 cells investigated by the K+/SDS method; assay type: functional, Mus musculus
How it was run: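 Formation of topoisomerase–DNA (protein–DNA) complexes was measured in murine leukemia P388 cells by K+/SDS precipitation. Activity was reported as EC200.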

Protein kinase C (PKC) = assay: Inhibitory effect on protein kinase C using histone II-As as substrate; assay type: protein assay
DNA topoisomerase II = DNA topoisomerase II (Homo sapiens, UniProt P11388+Q02880); assay: Tested for inhibitory effect on topoisomerase-2 mediated DNA cleavage using super coiled pBR322 plasmid DNA; assay type: functional
DNA topoisomerase 1 = biological target: T1, DNA topoisomerase 1 (Homo sapiens, UniProt P11387); assay: Inhibitory effect on topoisomerase-1 mediated DNA cleavage using supercoiled pBR322 plasmid DNA; assay type: functional
T1 sequence (P11387 whole entry): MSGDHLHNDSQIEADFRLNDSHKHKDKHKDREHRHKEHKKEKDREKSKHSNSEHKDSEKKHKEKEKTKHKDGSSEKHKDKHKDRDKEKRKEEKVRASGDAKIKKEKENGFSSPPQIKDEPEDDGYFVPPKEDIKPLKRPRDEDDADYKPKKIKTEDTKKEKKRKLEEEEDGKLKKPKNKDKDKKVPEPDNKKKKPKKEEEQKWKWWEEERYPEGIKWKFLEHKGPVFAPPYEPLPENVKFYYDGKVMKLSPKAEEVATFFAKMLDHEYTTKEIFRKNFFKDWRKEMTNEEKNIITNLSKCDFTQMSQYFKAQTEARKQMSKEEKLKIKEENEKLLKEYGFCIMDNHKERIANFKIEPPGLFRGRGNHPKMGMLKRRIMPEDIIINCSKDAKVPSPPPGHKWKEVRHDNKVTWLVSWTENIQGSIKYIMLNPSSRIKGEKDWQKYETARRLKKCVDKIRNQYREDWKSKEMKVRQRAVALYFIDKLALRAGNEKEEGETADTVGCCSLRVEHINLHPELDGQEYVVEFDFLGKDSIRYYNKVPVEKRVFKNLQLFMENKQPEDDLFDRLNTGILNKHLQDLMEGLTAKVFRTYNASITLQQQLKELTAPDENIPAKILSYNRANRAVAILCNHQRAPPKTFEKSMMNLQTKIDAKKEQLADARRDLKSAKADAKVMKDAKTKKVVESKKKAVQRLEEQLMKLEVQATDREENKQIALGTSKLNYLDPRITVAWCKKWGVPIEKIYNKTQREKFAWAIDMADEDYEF

MKN-45 [4] = assay: Ratio of compound toxicity to that of anticancer activity against human stomach cancer cells MKN-45 in mice; assay type: functional
How it was run: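 MKN-45 human stomach cancer cells were implanted subcutaneously in a side flank of nude mice. Dosing began once tumors reached 0.2 cm³ or larger and was given intravenously five times per week for 2 weeks. GID75 is the approximate dose giving 75% tumor growth inhibition. LD10 is the approximate 10% lethal dose on the same schedule. Safety margin is LD10/GID75.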

Mus sp. = species on record: Mus sp.; assay: Tested for toxicity in mice; assay type: organism-based; details: in vivo
How it was run: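 Nude mice bearing subcutaneous MKN-45 human stomach cancer flank xenografts; dosing intravenous five times/week for 2 weeks, starting once tumors reached 0.2 cm³ or larger. Toxicity expressed as LD₁₀, the approximate dose lethal to 10% of animals on this schedule.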

MKN-45 [5] = assay: Inhibitory activity against human stomach cancer cells MKN-45 in nude mice after intravenous dose

| Structure (SMILES) | IC50 (MKN-45 [1]) | IC50 (P388 [2]) | EC200 (P388 [3]) | IC50 (Protein kinase C (PKC)) | EC50 (DNA topoisomerase II) | EC50 (DNA topoisomerase 1) | Saftey margin (MKN-45 [4]) | LD10 (Mus sp.) | GID75 (MKN-45 [5]) |
| --- | --- | --- | --- | --- | --- | --- | --- | --- | --- |
| O=C1c2c(c3c4ccc(O)cc4n([C@@H]4O[C@H](CO)[C@@H](O)[C@@H]4O)c3c3[nH]c4cc(O)ccc4c23)C(=O)N1NC(CO)CO | 93 nM | 5.3 nM | 430 nM | 120000 nM | > 50000 nM | 32 nM |  |  |  |
| O=C1c2c(c3c4ccc(O)cc4n([C@H]4O[C@H](CO)[C@H](O)[C@H]4O)c3c3[nH]c4cc(O)ccc4c23)C(=O)N1NC(CO)CO | 68 nM | 12 nM | 400 nM | > 200000 nM | > 50000 nM | 17 nM |  |  |  |
| C[C@H]1O[C@@H](n2c3cc(O)ccc3c3c4c(c5c6ccc(O)cc6[nH]c5c32)C(=O)N(NC(CO)CO)C4=O)[C@H](O)[C@@H](O)[C@@H]1O | 38 nM | 3 nM | 6500 nM | 60000 nM | > 50000 nM | 140 nM |  |  |  |
| O=C1c2c(c3c4ccc(O)cc4n([C@@H]4O[C@H](CO)[C@H](O)[C@H]4O)c3c3[nH]c4cc(O)ccc4c23)C(=O)N1NC(CO)CO | 6 nM | 0.96 nM | 60 nM | > 200000 nM | > 50000 nM | 17 nM | 1.4 | 420 mg m**-2 | 300 mg m**-2 |
| O=C1c2c(c3c4ccc(O)cc4n([C@@H]4O[C@@H](C(O)CO)[C@@H](O)[C@H]4O)c3c3[nH]c4cc(O)ccc4c23)C(=O)N1NC(CO)CO (some centres not stated) | 29 nM | 14 nM | 1700 nM | > 200000 nM | > 50000 nM | 20 nM |  |  |  |
| O=C1c2c(c3c4ccc(O)cc4n([C@H]4O[C@H](CO)[C@@H](O)[C@H]4O)c3c3[nH]c4cc(O)ccc4c23)C(=O)N1NC(CO)CO | 130 nM | 19 nM | 450 nM | 21000 nM | > 50000 nM | 30 nM | 1.9 | 1000 mg m**-2 | 540 mg m**-2 |
| O=C1c2c(c3c4ccc(O)cc4n([C@@H]4O[C@H](CO)[C@@H](O[C@H]5O[C@H](CO)[C@@H](O)[C@H](O)[C@H]5O)[C@H](O)[C@H]4O)c3c3[nH]c4cc(O)ccc4c23)C(=O)N1NC(CO)CO | 73 nM | 3.5 nM | >10000 nM | > 200000 nM | > 50000 nM | > 3000 nM |  |  |  |
| O=C1c2c(c3c4ccc(O)cc4n([C@H]4C[C@H](O)[C@@H](CO)O4)c3c3[nH]c4cc(O)ccc4c23)C(=O)N1NC(CO)CO | 45 nM | 4.4 nM | 170 nM | 3000 nM | > 50000 nM | 25 nM |  |  |  |
| O=C1c2c(c3c4ccc(O)cc4n([C@@H]4OC[C@@H](O)[C@H]4O)c3c3[nH]c4cc(O)ccc4c23)C(=O)N1NC(CO)CO | 37 nM | 2.4 nM |  | 12000 nM |  | 40 nM |  |  |  |
| O=C1c2c(c3c4ccc(O)cc4n([C@@H]4C[C@@H](O)[C@H](O)[C@@H](CO)O4)c3c3[nH]c4cc(O)ccc4c23)C(=O)N1NC(CO)CO | 33 nM | 16 nM | 1200 nM | 150000 nM | > 50000 nM | 130 nM |  |  |  |
| O=C1c2c(c3c4ccc(O)cc4n([C@H]4O[C@H](CO)[C@@H](O)[C@@H](O)[C@H]4O)c3c3[nH]c4cc(O)ccc4c23)C(=O)N1NC(CO)CO | 20 nM | 18 nM | 1600 nM | 72000 nM |  | 26 nM |  |  |  |
| O=C1c2c(c3c4ccc(O)cc4n([C@H]4O[C@H](CO)[C@@H](O)[C@H](O)[C@@H]4O)c3c3[nH]c4cc(O)ccc4c23)C(=O)N1NC(CO)CO | 23 nM | 15 nM | 930 nM | 50000 nM | > 50000 nM | 80 nM |  |  |  |
| O=C1c2c(c3c4ccc(O)cc4n([C@@H]4O[C@H](CO)[C@H](O)[C@H](O)[C@H]4O)c3c3[nH]c4cc(O)ccc4c23)C(=O)N1NC(CO)CO | 9.3 nM | 7.1 nM | >10000 nM | > 200000 nM |  | 140 nM |  |  |  |
| O=C1c2c(c3c4ccc(O)cc4n([C@@H]4O[C@H](C(O)CO)[C@@H](O)[C@H]4O)c3c3[nH]c4cc(O)ccc4c23)C(=O)N1NC(CO)CO (some centres not stated) | 70 nM | 17 nM | 2000 nM | > 200000 nM | > 50000 nM | 42 nM | 1.4 | 370 mg m**-2 | 260 mg m**-2 |
| O=C1c2c(c3c4ccc(O)cc4n([C@@H]4OC[C@@H](O)[C@H](O)[C@H]4O)c3c3[nH]c4cc(O)ccc4c23)C(=O)N1NC(CO)CO | 50 nM | 3.8 nM | 300 nM | > 200000 nM | > 50000 nM | 100 nM |  |  |  |
| O=C1c2c(c3c4ccc(O)cc4n([C@H]4C[C@@H](O)[C@H](O)[C@@H](CO)O4)c3c3[nH]c4cc(O)ccc4c23)C(=O)N1NC(CO)CO | 42 nM | 5.6 nM | 3000 nM | 130000 nM | > 50000 nM | 240 nM |  |  |  |
| O=C1c2c(c3c4ccc(O)cc4n([C@@H]4O[C@H](CO)[C@@H](O)[C@H](O)[C@@H]4O)c3c3[nH]c4cc(O)ccc4c23)C(=O)N1NC(CO)CO | 63 nM | 36 nM | >10000 nM | 20000 nM | > 50000 nM | 230 nM |  |  |  |
| O=C1c2c(c3c4ccc(O)cc4n([C@H]4O[C@H](CO)[C@@H](O)[C@@H]4O)c3c3[nH]c4cc(O)ccc4c23)C(=O)N1NC(CO)CO | 43 nM | 8.5 nM | 2600 nM | > 200000 nM | > 50000 nM | 100 nM |  |  |  |
| O=C1c2c(c3c4ccc(O)cc4n([C@H]4O[C@H](CO)[C@@H](O)[C@H](O)[C@H]4O)c3c3[nH]c4cc(O)ccc4c23)C(=O)N1NC(CO)CO | 8.5 nM | 19 nM | 450 nM | 23000 nM | > 50000 nM | 300 nM | 1.5 | 170 mg m**-2 | 110 mg m**-2 |
